According to ChEMBL document CHEMBL3421573, “Synthesis of new ent-labdane diterpene derivatives from andrographolide and evaluation on cytotoxic activities” (Bioorg Med Chem Lett, 2015):

System: MCF7
Assay: Cytotoxicity against human MCF7 cells after 48 hrs by MTT assay
Assay type: functional, cell-based
Conditions: Homo sapiens, MCF7, 48 h; read-out: IC50; call rule not given here
Summary of the method: (§1)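 Samples dissolved in DMSO (0.1%); cis-platin included as positive control. IC50 taken as the drug concentration giving 50% growth inhibition, in µM.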

| SMILES | IC50 |
| --- | --- |
| C=C1CC[C@@H]2[C@](C)(CO)[C@H](O)CC[C@@]2(C)[C@@H]1CCc1ccoc1 | 79.5 µM |
| C=C1CC[C@@H]2[C@](C)(COC(=O)CC)[C@H](OC(=O)CC)CC[C@@]2(C)[C@@H]1CCc1ccoc1 | > 100 µM |
| C=C1CC[C@@H]2[C@](C)(COC(=O)C(Cl)Cl)[C@H](OC(=O)C(Cl)Cl)CC[C@@]2(C)[C@@H]1CCc1ccoc1 | 22.9 µM |
| C=C1CC[C@@H]2[C@](C)(COC(=O)COc3ccccc3)[C@H](O)CC[C@@]2(C)[C@@H]1CCc1ccoc1 | 36.8 µM |
| C=C1CC[C@@H]2[C@](C)(COC(=O)c3ccc([N+](=O)[O-])cc3)[C@H](O)CC[C@@]2(C)[C@@H]1CCc1ccoc1 | 62.1 µM |
| C=C1CC[C@@H]2[C@](C)(COC(=O)c3ccc([N+](=O)[O-])cc3)[C@H](OC(=O)c3ccc([N+](=O)[O-])cc3)CC[C@@]2(C)[C@@H]1CCc1ccoc1 | > 100 µM |
| C=C1CC[C@@H]2[C@](C)(COC(=O)c3ccc(OC)cc3)[C@H](O)CC[C@@]2(C)[C@@H]1CCc1ccoc1 | 25.2 µM |
| C[C@]1(CO)[C@H]2CCC(=O)[C@@H](CCc3ccoc3)[C@]2(C)CC[C@H]1O | > 100 µM |
| C=C1[C@H](O)C[C@@H]2[C@](C)(COC(=O)CC)[C@H](OC(=O)CC)CC[C@@]2(C)[C@@H]1CCc1ccoc1 | 44 µM |
| C=C1CC[C@H]2[C@@](C)(CCC(=O)[C@@]2(C)CO)[C@@H]1CCc1ccoc1 | 87.3 µM |
| C=C1CC[C@@H]2[C@](C)(CO)[C@H](O)CC[C@@]2(C)[C@@H]1CC(O)C1=CCOC1=O (some centres undefined) | 78 µM |
| C=C1CC[C@@H]2[C@](C)(CO)[C@H](O)CC[C@@]2(C)[C@@H]1CC(O)c1ccoc1 (some centres undefined) | > 100 µM |
| C=C1CC[C@@H]2[C@](C)(COC(=O)CC)[C@H](OC(=O)CC)CC[C@@]2(C)[C@@H]1CC(OC(=O)CC)c1ccoc1 (some centres undefined) | > 100 µM |
| C=C1CC[C@@H]2[C@](C)(COC(c3ccccc3)(c3ccccc3)c3ccccc3)[C@H](OC(C)=O)CC[C@@]2(C)[C@@H]1CC(OC(C)=O)C1=CCOC1=O (some centres undefined) | 6.41 µM |
| C=C1CC[C@@H]2[C@](C)(CO)[C@H](O)CC[C@@]2(C)[C@@H]1C/C=C1/C(=O)OC[C@H]1O [ANDROGRAPHOLIDE] | 30.8 µM |

Same assay, conditions: mcf7

| SMILES | IC50 |
| --- | --- |
| C=C1CC[C@@H]2[C@](C)(CO)[C@H](O)CC[C@@]2(C)[C@@H]1CCC1=CCOC1=O [DEOXYANDROGRAPHOLIDE] | Not Active |

System: MDA-MB-231
Assay: Cytotoxicity against human MDA-MB-231 cells after 48 hrs by MTT assay
Assay type: functional, cell-based
Conditions: Homo sapiens, MDA-MB-231, 48 h; read-out: IC50
Summary of the method: as §1

| SMILES | IC50 |
| --- | --- |
| C=C1CC[C@@H]2[C@](C)(CO)[C@H](O)CC[C@@]2(C)[C@@H]1CCc1ccoc1 | > 100 µM |
| C=C1CC[C@@H]2[C@](C)(COC(=O)CC)[C@H](OC(=O)CC)CC[C@@]2(C)[C@@H]1CCc1ccoc1 | 40.4 µM |
| C=C1CC[C@@H]2[C@](C)(COC(=O)C(Cl)Cl)[C@H](OC(=O)C(Cl)Cl)CC[C@@]2(C)[C@@H]1CCc1ccoc1 | 2.64 µM |
| C=C1CC[C@@H]2[C@](C)(COC(=O)COc3ccccc3)[C@H](O)CC[C@@]2(C)[C@@H]1CCc1ccoc1 | 35 µM |
| C=C1CC[C@@H]2[C@](C)(COC(=O)c3ccc([N+](=O)[O-])cc3)[C@H](O)CC[C@@]2(C)[C@@H]1CCc1ccoc1 | 37.5 µM |
| C=C1CC[C@@H]2[C@](C)(COC(=O)c3ccc([N+](=O)[O-])cc3)[C@H](OC(=O)c3ccc([N+](=O)[O-])cc3)CC[C@@]2(C)[C@@H]1CCc1ccoc1 | > 100 µM |
| C=C1CC[C@@H]2[C@](C)(COC(=O)c3ccc(OC)cc3)[C@H](O)CC[C@@]2(C)[C@@H]1CCc1ccoc1 | 28.6 µM |
| C[C@]1(CO)[C@H]2CCC(=O)[C@@H](CCc3ccoc3)[C@]2(C)CC[C@H]1O | 56.3 µM |
| C=C1[C@H](O)C[C@@H]2[C@](C)(COC(=O)CC)[C@H](OC(=O)CC)CC[C@@]2(C)[C@@H]1CCc1ccoc1 | 40.9 µM |
| C=C1CC[C@H]2[C@@](C)(CCC(=O)[C@@]2(C)CO)[C@@H]1CCc1ccoc1 | 71.2 µM |
| C=C1CC[C@@H]2[C@](C)(CO)[C@H](O)CC[C@@]2(C)[C@@H]1CC(O)C1=CCOC1=O (some centres undefined) | 27.6 µM |
| C=C1CC[C@@H]2[C@](C)(CO)[C@H](O)CC[C@@]2(C)[C@@H]1CC(O)c1ccoc1 (some centres undefined) | > 100 µM |
| C=C1CC[C@@H]2[C@](C)(COC(=O)CC)[C@H](OC(=O)CC)CC[C@@]2(C)[C@@H]1CC(OC(=O)CC)c1ccoc1 (some centres undefined) | > 100 µM |
| C=C1CC[C@@H]2[C@](C)(COC(c3ccccc3)(c3ccccc3)c3ccccc3)[C@H](OC(C)=O)CC[C@@]2(C)[C@@H]1CC(OC(C)=O)C1=CCOC1=O (some centres undefined) | 6.37 µM |
| C=C1CC[C@@H]2[C@](C)(CO)[C@H](O)CC[C@@]2(C)[C@@H]1C/C=C1/C(=O)OC[C@H]1O [ANDROGRAPHOLIDE] | 16.6 µM |

Same assay, conditions: mda-mb-231

| SMILES | IC50 |
| --- | --- |
| C=C1CC[C@@H]2[C@](C)(CO)[C@H](O)CC[C@@]2(C)[C@@H]1CCC1=CCOC1=O [DEOXYANDROGRAPHOLIDE] | Not Active |

System: not listed separately
Assay: Cytotoxicity against human NP14 cells after 48 hrs by MTT assay
Assay type: functional, cell-based
Conditions: NP14, 48 h
Summary of the method: as §1

| SMILES | IC50 |
| --- | --- |
| C=C1CC[C@@H]2[C@](C)(CO)[C@H](O)CC[C@@]2(C)[C@@H]1CCc1ccoc1 | 53.3 µM |
| C=C1CC[C@@H]2[C@](C)(COC(=O)CC)[C@H](OC(=O)CC)CC[C@@]2(C)[C@@H]1CCc1ccoc1 | 94.2 µM |
| C=C1CC[C@@H]2[C@](C)(COC(=O)C(Cl)Cl)[C@H](OC(=O)C(Cl)Cl)CC[C@@]2(C)[C@@H]1CCc1ccoc1 | 4.42 µM |
| C=C1CC[C@@H]2[C@](C)(COC(=O)COc3ccccc3)[C@H](O)CC[C@@]2(C)[C@@H]1CCc1ccoc1 | 18.6 µM |
| C=C1CC[C@@H]2[C@](C)(COC(=O)c3ccc([N+](=O)[O-])cc3)[C@H](O)CC[C@@]2(C)[C@@H]1CCc1ccoc1 | 80.9 µM |
| C=C1CC[C@@H]2[C@](C)(COC(=O)c3ccc([N+](=O)[O-])cc3)[C@H](OC(=O)c3ccc([N+](=O)[O-])cc3)CC[C@@]2(C)[C@@H]1CCc1ccoc1 | > 100 µM |
| C=C1CC[C@@H]2[C@](C)(COC(=O)c3ccc(OC)cc3)[C@H](O)CC[C@@]2(C)[C@@H]1CCc1ccoc1 | 40.4 µM |
| C[C@]1(CO)[C@H]2CCC(=O)[C@@H](CCc3ccoc3)[C@]2(C)CC[C@H]1O | > 100 µM |
| C=C1[C@H](O)C[C@@H]2[C@](C)(COC(=O)CC)[C@H](OC(=O)CC)CC[C@@]2(C)[C@@H]1CCc1ccoc1 | 27.7 µM |
| C=C1CC[C@H]2[C@@](C)(CCC(=O)[C@@]2(C)CO)[C@@H]1CCc1ccoc1 | 43.2 µM |
| C=C1CC[C@@H]2[C@](C)(CO)[C@H](O)CC[C@@]2(C)[C@@H]1CC(O)C1=CCOC1=O (some centres undefined) | 49.4 µM |
| C=C1CC[C@@H]2[C@](C)(CO)[C@H](O)CC[C@@]2(C)[C@@H]1CC(O)c1ccoc1 (some centres undefined) | > 100 µM |
| C=C1CC[C@@H]2[C@](C)(COC(=O)CC)[C@H](OC(=O)CC)CC[C@@]2(C)[C@@H]1CC(OC(=O)CC)c1ccoc1 (some centres undefined) | 43.1 µM |
| C=C1CC[C@@H]2[C@](C)(COC(c3ccccc3)(c3ccccc3)c3ccccc3)[C@H](OC(C)=O)CC[C@@]2(C)[C@@H]1CC(OC(C)=O)C1=CCOC1=O (some centres undefined) | 14.3 µM |
| C=C1CC[C@@H]2[C@](C)(CO)[C@H](O)CC[C@@]2(C)[C@@H]1C/C=C1/C(=O)OC[C@H]1O [ANDROGRAPHOLIDE] | 21.2 µM |
| C=C1CC[C@@H]2[C@](C)(CO)[C@H](O)CC[C@@]2(C)[C@@H]1CCC1=CCOC1=O [DEOXYANDROGRAPHOLIDE] | > 100 µM |

System: not listed separately
Assay: Cytotoxicity against human NTUB1 cells after 48 hrs by MTT assay
Assay type: functional, cell-based
Conditions: NTUB1, 48 h
Summary of the method: as §1

| SMILES | IC50 |
| --- | --- |
| C=C1CC[C@@H]2[C@](C)(CO)[C@H](O)CC[C@@]2(C)[C@@H]1CCc1ccoc1 | 39.8 µM |
| C=C1CC[C@@H]2[C@](C)(COC(=O)CC)[C@H](OC(=O)CC)CC[C@@]2(C)[C@@H]1CCc1ccoc1 | 42.9 µM |
| C=C1CC[C@@H]2[C@](C)(COC(=O)C(Cl)Cl)[C@H](OC(=O)C(Cl)Cl)CC[C@@]2(C)[C@@H]1CCc1ccoc1 | 11.2 µM |
| C=C1CC[C@@H]2[C@](C)(COC(=O)COc3ccccc3)[C@H](O)CC[C@@]2(C)[C@@H]1CCc1ccoc1 | > 100 µM |
| C=C1CC[C@@H]2[C@](C)(COC(=O)c3ccc([N+](=O)[O-])cc3)[C@H](O)CC[C@@]2(C)[C@@H]1CCc1ccoc1 | 23.8 µM |
| C=C1CC[C@@H]2[C@](C)(COC(=O)c3ccc([N+](=O)[O-])cc3)[C@H](OC(=O)c3ccc([N+](=O)[O-])cc3)CC[C@@]2(C)[C@@H]1CCc1ccoc1 | > 100 µM |
| C=C1CC[C@@H]2[C@](C)(COC(=O)c3ccc(OC)cc3)[C@H](O)CC[C@@]2(C)[C@@H]1CCc1ccoc1 | 26.3 µM |
| C[C@]1(CO)[C@H]2CCC(=O)[C@@H](CCc3ccoc3)[C@]2(C)CC[C@H]1O | > 100 µM |
| C=C1[C@H](O)C[C@@H]2[C@](C)(COC(=O)CC)[C@H](OC(=O)CC)CC[C@@]2(C)[C@@H]1CCc1ccoc1 | 29.6 µM |
| C=C1CC[C@H]2[C@@](C)(CCC(=O)[C@@]2(C)CO)[C@@H]1CCc1ccoc1 | 63.1 µM |
| C=C1CC[C@@H]2[C@](C)(CO)[C@H](O)CC[C@@]2(C)[C@@H]1CC(O)C1=CCOC1=O (some centres undefined) | 14.9 µM |
| C=C1CC[C@@H]2[C@](C)(CO)[C@H](O)CC[C@@]2(C)[C@@H]1CC(O)c1ccoc1 (some centres undefined) | > 100 µM |
| C=C1CC[C@@H]2[C@](C)(COC(=O)CC)[C@H](OC(=O)CC)CC[C@@]2(C)[C@@H]1CC(OC(=O)CC)c1ccoc1 (some centres undefined) | 89.7 µM |
| C=C1CC[C@@H]2[C@](C)(COC(c3ccccc3)(c3ccccc3)c3ccccc3)[C@H](OC(C)=O)CC[C@@]2(C)[C@@H]1CC(OC(C)=O)C1=CCOC1=O (some centres undefined) | 8.45 µM |
| C=C1CC[C@@H]2[C@](C)(CO)[C@H](O)CC[C@@]2(C)[C@@H]1C/C=C1/C(=O)OC[C@H]1O [ANDROGRAPHOLIDE] | 32.5 µM |
| C=C1CC[C@@H]2[C@](C)(CO)[C@H](O)CC[C@@]2(C)[C@@H]1CCC1=CCOC1=O [DEOXYANDROGRAPHOLIDE] | > 100 µM |
